Measured values gathered from unrelated publications.
Compare with care: the assays were run in different laboratories.
Target: MAP kinase-interacting serine/threonine-protein kinase 2 (MKNK2, Homo sapiens, UniProt Q9HBH9)

| Compound | read-out | mode | method | tested at | quantity | result |
| --- | --- | --- | --- | --- | --- | --- |
| Nc1ncnc2occ(-c3ccc(NC(=O)Nc4cc(C(F)(F)F)ccc4F)cc3)c12 | cell-free assay | inhibitor |  | 20 µM | remaining signal | 0% |
| Cc1ccc(NC(=O)c2ccc(C)c(C(F)(F)F)c2)cc1C#Cc1nn(C2CCC(O)CC2)c2ncnc(N)c12 (centres unmarked) | cell-free assay |  |  | 10 µM | remaining signal | 96% |
| Nc1nc(Nc2ccccc2)sc1C(=O)c1c(F)cccc1F | enzyme activity | inhibitor |  | 10 µM | remaining activity | 99% |
| C=CC(=O)Nc1cc(Nc2nccc(Nc3cc(Cl)c(F)cc3C(C)(C)O)n2)c(OC)cc1N1CC[C@@H](N(C)C)C1 | enzyme activity | inhibitor |  | 1 µM | inhibition | 67% |
| CC(=O)C1=C(O)C=C2Oc3c(C(N)=O)c(O)cc(O)c3[C@]2(C)C1=O | enzyme activity | inhibitor | radiometric | 10 µM | activity vs control | 0% |
| FC(F)(F)Oc1cccc(-c2cnc3ccc(-c4ccncc4)nn23)c1 | enzyme activity | inhibitor | radiometric | 5 µM | activity vs control | 81% |
| CCN(CC)CCNC(=O)c1c(C)[nH]c(/C=C2\C(=O)Nc3ccc(F)cc32)c1C | enzyme activity | inhibitor |  | 10 µM | inhibition | 6% |
| Cc1c[nH]c2nccc(Oc3c(F)cc(Nc4cc(Cl)nc(N)n4)cc3F)c12 | cell-free assay |  | competition with immobilised ligand | 0.1 µM | remaining binding | 90% |
| O=C1NC(=O)c2cc(Nc3ccc(F)cc3)c(Nc3ccc(F)cc3)cc21 | cell-free assay |  |  | 0.5 µM | remaining signal | 101% |
| COc1cc(/C=C/C(=O)CC(=O)/C=C/c2ccc(O)c(OC)c2)ccc1O | enzyme activity | inhibitor |  | 1 µM | activity vs control | 129% |
| CC(C)(C)c1nc(-c2cccc(NS(=O)(=O)c3c(F)cccc3F)c2F)c(-c2ccnc(N)n2)s1 | enzyme activity | inhibitor | radiometric | 1 µM | remaining activity | 63% |
| CNC(=O)c1cc(Oc2ccc(NC(=O)Nc3ccc(Cl)c(C(F)(F)F)c3)cc2)ccn1 | enzyme activity | inhibitor |  | 0.3 µM | inhibition | 61% |
| O=C(Nc1cnn(-c2csc(C(=O)NC3COC3)c2)c1)Nc1ccccc1Cl | enzyme activity | inhibitor |  | 5 µM | remaining activity | 99.3% |
| O=C(NCc1ncc(C(F)(F)F)cc1Cl)c1ccc2c(c1)C1(CCS(=O)(=O)CC1)[C@@H](C1CC1)N2S(=O)(=O)c1ccc(F)cc1 | cell-free assay |  | competition with immobilised ligand | 1 µM | remaining binding | 76% |
| O=C(CSc1nc2nccnc2c(=O)n1CCc1ccccc1)Nc1nccs1 | enzyme activity | inhibitor |  | 10 µM | inhibition | -11% |
| O=C(Nc1cnn(-c2csc(C(=O)NC3COC3)c2)c1)Nc1c(F)cccc1Cl | enzyme activity | inhibitor |  | 5 µM | remaining activity | 90.8% |

| Compound | read-out | mode | method | tested at | quantity | result |
| --- | --- | --- | --- | --- | --- | --- |
| CC(C)(O)c1cncc(-c2nc3ccc(F)cc3n2C2CC2)c1 | cell-free assay |  | competition with immobilised ligand | 1 µM | remaining binding | 100% |
| COc1ccc(COc2ccc(Cc3cnc(N)nc3N)cc2OC)cc1 | cell-free assay |  |  | 0.5 µM | remaining signal | 90.6% |
| CO[C@@H](C)c1c(Nc2ccc([C@@H](N(C)C(=O)C3CCS(=O)(=O)CC3)C(F)(F)F)cc2)cnc2cc(Cl)nn12 | cell-free assay |  | competition with immobilised ligand | 1 µM | remaining binding | 85% |
| COc1cc(Nc2cnc(C#N)c(O[C@H](C)CN(C)C)n2)ncc1-c1cnn(C)c1 | enzyme activity | inhibitor | radiometric | 1 µM | remaining activity | 98% |
| Cc1ccc(Nc2nccc(N(C)c3ccc4c(C)n(C)nc4c3)n2)cc1S(N)(=O)=O | enzyme activity | inhibitor |  | 0.3 µM | inhibition | 3% |
| C[C@@H]1CN(c2cc(-c3nn(C)c4ccc(OC5(C)CC5)cc34)ncn2)C[C@H](C)O1 | cell-free assay |  | competition with immobilised ligand | 1 µM | remaining binding | 67% |
| Nc1nc(Nc2ccc(S(N)(=O)=O)cc2)nn1C(=O)c1c(F)cccc1F | cell-free assay |  |  | 0.5 µM | remaining signal | 95.9% |
| FC(F)c1nc2ccccc2n1-c1nc(N2CCOCC2)nc(N2CCOCC2)n1 | enzyme activity | inhibitor |  | 10 µM | remaining activity | 101% |
| COc1cc(-c2cn(C3CCc4ccccc4N(CC(F)(F)F)C3=O)nn2)ccc1-n1ccc(C)n1 (centres unmarked) | cell-free assay |  | competition with immobilised ligand | 1 µM | remaining binding | 66% |
| CCCOc1ccc(OC)c(F)c1C(=O)c1ccc(C(=O)N[C@@H]2CNC[C@H]2NC(=O)c2ccc3[nH]ncc3c2)cc1 | enzyme activity | inhibitor |  | 10 µM | remaining activity | 67% |
| Cc1cc(NC(=O)c2cccc3cc(-c4cccc5[nH]nc(N)c45)ccc23)ccc1F | enzyme activity | inhibitor |  | 0.1 µM | activity vs control | 111% |
| CC(C)c1ccc(NC(=O)c2cccs2)c(-c2nc3ccccc3[nH]c2=O)c1 | enzyme activity | inhibitor |  | 1 µM | activity vs control | 97% |
| NS(=O)(=O)c1cc(NC(=O)C2(c3ccccc3Cl)CC2)ccc1Oc1cccc(Cl)c1 | cell-free assay |  | competition with immobilised ligand | 1 µM | remaining binding | 100% |
| O=C1Nc2ccc(Cl)cc2C1=Cc1cc(Cl)c(O)c(Cl)c1 | cell-free assay |  |  | 0.5 µM | remaining signal | 88.7% |
| CCC(=O)N[C@H]1CC[C@@H](C(=O)N(C)c2ccc(-c3nc4ccccc4o3)cc2)C1 | cell-free assay |  | competition with immobilised ligand | 1 µM | remaining binding | 100% |
| Nc1nc(NC2CCCCC2)sc1C(=O)c1ccccc1 | enzyme activity | inhibitor |  | 10 µM | remaining activity | 94% |
